Measurements reported in ChEMBL document CHEMBL3272198, “Preparation and in vitro antifungal activities of some quinolizidine derived hemiaminals and beta-tert-amino sulfides” (1976).

Tests used:
Assay type in all cases: functional
Blastomyces dermatitidis [1] = experiment: Antifungal activity against Blastomyces dermatitidis Gilchrist & Stokes isolate 1107 at 100 ug/ml after 3 weeks (reference value: 40 mm); details: Gilchrist & Stokes isolate 1107, 504 h, read-out: DIZ
In short: (§1)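 Mycelial phase grown on Sabouraud dextrose agar at 25°C. Agar pH was set to 6 before the test solution was added and was 5.0-5.5 after. Test solutions contained HOAc and Me2SO, and solvent and blank controls were included. Each quadrant was center-inoculated with a 2 × 2 mm piece of a 2-week-old mycelial culture. Colony diameter was measured weekly for 3 weeks and reported as total increments (mm). Duplicates were run.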

Blastomyces dermatitidis [2] = experiment: Antifungal activity against Blastomyces dermatitidis Gilchrist & Stokes isolate 1107 at 60 ug/ml after 3 weeks (reference value: 40 mm); details: Gilchrist & Stokes isolate 1107, 504 h, read-out: DIZ; in short: as §1
Blastomyces dermatitidis [3] = experiment: Antifungal activity against Blastomyces dermatitidis Gilchrist & Stokes isolate 1107 at 20 ug/ml after 3 weeks (reference value: 40 mm); details: Gilchrist & Stokes isolate 1107, 504 h, read-out: DIZ
Histoplasma capsulatum [4] = experiment: Antifungal activity against Histoplasma capsulatum Darling isolate 1106 at 80 ug/ml after 1 week (reference value: 14 mm); details: Darling isolate 1106, 168 h, read-out: DIZ
Histoplasma capsulatum [5] = experiment: Antifungal activity against Histoplasma capsulatum Darling isolate 1106 at 20 ug/ml after 1 week (reference value: 14 mm); details: Darling isolate 1106, 168 h, read-out: DIZ
Histoplasma capsulatum [6] = experiment: Antifungal activity against Histoplasma capsulatum Darling isolate 1106 at 10 ug/ml after 1 week (reference value: 14 mm); details: Darling isolate 1106, 168 h, read-out: DIZ
Histoplasma capsulatum [7] = experiment: Antifungal activity against Histoplasma capsulatum Darling isolate 1106 at 100 ug/ml after 2 weeks (reference value: 25 mm); details: Darling isolate 1106, 336 h, read-out: DIZ
Histoplasma capsulatum [8] = experiment: Antifungal activity against Histoplasma capsulatum Darling isolate 1106 at 80 ug/ml after 2 weeks (reference value: 25 mm); details: Darling isolate 1106, 336 h, read-out: DIZ
Histoplasma capsulatum [9] = experiment: Antifungal activity against Histoplasma capsulatum Darling isolate 1106 at 60 ug/ml after 2 weeks (reference value: 25 mm); details: Darling isolate 1106, 336 h, read-out: DIZ
Histoplasma capsulatum [10] = experiment: Antifungal activity against Histoplasma capsulatum Darling isolate 1106 at 10 ug/ml after 2 weeks (reference value: 25 mm); details: Darling isolate 1106, 336 h, read-out: DIZ
Histoplasma capsulatum [11] = experiment: Antifungal activity against Histoplasma capsulatum Darling isolate 1106 at 100 ug/ml after 3 weeks (reference value: 31 mm); details: Darling isolate 1106, 504 h, read-out: DIZ
Histoplasma capsulatum [12] = experiment: Antifungal activity against Histoplasma capsulatum Darling isolate 1106 at 40 ug/ml after 3 weeks (reference value: 31 mm); details: Darling isolate 1106, 504 h, read-out: DIZ
Histoplasma capsulatum [13] = experiment: Antifungal activity against Histoplasma capsulatum Darling isolate 1106 at 20 ug/ml after 3 weeks (reference value: 31 mm); details: Darling isolate 1106, 504 h, read-out: DIZ
Blastomyces dermatitidis [14] = experiment: Antifungal activity against Blastomyces dermatitidis Gilchrist & Stokes isolate 1099 at 60 ug/ml after 2 weeks (reference value: 27 mm); details: Gilchrist & Stokes isolate 1099, 336 h, read-out: DIZ; in short: as §1
Blastomyces dermatitidis [15] = experiment: Antifungal activity against Blastomyces dermatitidis Gilchrist & Stokes isolate 1099 at 40 ug/ml after 2 weeks (reference value: 27 mm); details: Gilchrist & Stokes isolate 1099, 336 h, read-out: DIZ; in short: as §1
Blastomyces dermatitidis [16] = experiment: Antifungal activity against Blastomyces dermatitidis Gilchrist & Stokes isolate 1099 at 20 ug/ml after 2 weeks (reference value: 27 mm); details: Gilchrist & Stokes isolate 1099, 336 h, read-out: DIZ
Blastomyces dermatitidis [17] = experiment: Antifungal activity against Blastomyces dermatitidis Gilchrist & Stokes isolate 1099 at 100 ug/ml after 3 weeks (reference value: 34 mm); details: Gilchrist & Stokes isolate 1099, 504 h, read-out: DIZ; in short: as §1
Blastomyces dermatitidis [18] = experiment: Antifungal activity against Blastomyces dermatitidis Gilchrist & Stokes isolate 1099 at 60 ug/ml after 3 weeks (reference value: 34 mm); details: Gilchrist & Stokes isolate 1099, 504 h, read-out: DIZ; in short: as §1
Blastomyces dermatitidis [19] = experiment: Antifungal activity against Blastomyces dermatitidis Gilchrist & Stokes isolate 1099 at 40 ug/ml after 3 weeks (reference value: 34 mm); details: Gilchrist & Stokes isolate 1099, 504 h, read-out: DIZ; in short: as §1
Blastomyces dermatitidis [20] = experiment: Antifungal activity against Blastomyces dermatitidis Gilchrist & Stokes isolate 1099 at 20 ug/ml after 3 weeks (reference value: 34 mm); details: Gilchrist & Stokes isolate 1099, 504 h, read-out: DIZ
Blastomyces dermatitidis [21] = experiment: Antifungal activity against Blastomyces dermatitidis Gilchrist & Stokes isolate 1107 at 60 ug/ml after 1 week (reference value: 20 mm); details: Gilchrist & Stokes isolate 1107, 168 h, read-out: DIZ
Blastomyces dermatitidis [22] = experiment: Antifungal activity against Blastomyces dermatitidis Gilchrist & Stokes isolate 1107 at 10 ug/ml after 1 week (reference value: 20 mm); details: Gilchrist & Stokes isolate 1107, 168 h, read-out: DIZ; in short: as §1
Blastomyces dermatitidis [23] = experiment: Antifungal activity against Blastomyces dermatitidis Gilchrist & Stokes isolate 1107 at 80 ug/ml after 2 weeks (reference value: 35 mm); details: Gilchrist & Stokes isolate 1107, 336 h, read-out: DIZ; in short: as §1
Blastomyces dermatitidis [24] = experiment: Antifungal activity against Blastomyces dermatitidis Gilchrist & Stokes isolate 1107 at 40 ug/ml after 2 weeks (reference value: 35 mm); details: Gilchrist & Stokes isolate 1107, 336 h, read-out: DIZ; in short: as §1
Blastomyces dermatitidis [25] = experiment: Antifungal activity against Blastomyces dermatitidis Gilchrist & Stokes isolate 1107 at 20 ug/ml after 2 weeks (reference value: 35 mm); details: Gilchrist & Stokes isolate 1107, 336 h, read-out: DIZ
Histoplasma capsulatum [26] = experiment: Antifungal activity against Histoplasma capsulatum Darling isolate 1098 at 100 ug/ml after 1 week (reference value: 12 mm); details: Darling isolate 1098, 168 h, read-out: DIZ
Histoplasma capsulatum [27] = experiment: Antifungal activity against Histoplasma capsulatum Darling isolate 1098 at 60 ug/ml after 1 week (reference value: 12 mm); details: Darling isolate 1098, 168 h, read-out: DIZ
Histoplasma capsulatum [28] = experiment: Antifungal activity against Histoplasma capsulatum Darling isolate 1098 at 100 ug/ml after 2 weeks (reference value: 21 mm); details: Darling isolate 1098, 336 h, read-out: DIZ
Histoplasma capsulatum [29] = experiment: Antifungal activity against Histoplasma capsulatum Darling isolate 1098 at 40 ug/ml after 2 weeks (reference value: 21 mm); details: Darling isolate 1098, 336 h, read-out: DIZ
Histoplasma capsulatum [30] = experiment: Antifungal activity against Histoplasma capsulatum Darling isolate 1098 at 100 ug/ml after 3 weeks (reference value: 28 mm); details: Darling isolate 1098, 504 h, read-out: DIZ
Histoplasma capsulatum [31] = experiment: Antifungal activity against Histoplasma capsulatum Darling isolate 1098 at 80 ug/ml after 3 weeks (reference value: 28 mm); details: Darling isolate 1098, 504 h, read-out: DIZ
Histoplasma capsulatum [32] = experiment: Antifungal activity against Histoplasma capsulatum Darling isolate 1098 at 40 ug/ml after 3 weeks (reference value: 28 mm); details: Darling isolate 1098, 504 h, read-out: DIZ
Histoplasma capsulatum [33] = experiment: Antifungal activity against Histoplasma capsulatum Darling isolate 1098 at 20 ug/ml after 3 weeks (reference value: 28 mm); details: Darling isolate 1098, 504 h, read-out: DIZ

SMILES: CS[C@@]1(C)CC[C@@H]2CCCCN2C1O (stereo partly drawn)
- zone of inhibition at 100 µg/mL (Blastomyces dermatitidis [1]): 40 mm
- zone of inhibition at 60 µg/mL (Blastomyces dermatitidis [2]): 40 mm
- zone of inhibition at 20 µg/mL (Blastomyces dermatitidis [3]): 40 mm
- zone of inhibition at 80 µg/mL (Histoplasma capsulatum [4]): 10 mm
- zone of inhibition at 20 µg/mL (Histoplasma capsulatum [5]): 11 mm
- zone of inhibition at 10 µg/mL (Histoplasma capsulatum [6]): 11 mm
- zone of inhibition at 100 µg/mL (Histoplasma capsulatum [7]): 17 mm
- zone of inhibition at 80 µg/mL (Histoplasma capsulatum [8]): 19 mm
- zone of inhibition at 60 µg/mL (Histoplasma capsulatum [9]): 19 mm
- zone of inhibition at 10 µg/mL (Histoplasma capsulatum [10]): 21 mm
- zone of inhibition at 100 µg/mL (Histoplasma capsulatum [11]): 26 mm
- zone of inhibition at 40 µg/mL (Histoplasma capsulatum [12]): 28 mm
- zone of inhibition at 20 µg/mL (Histoplasma capsulatum [13]): 26 mm
- zone of inhibition at 60 µg/mL (Blastomyces dermatitidis [14]): 25 mm
- zone of inhibition at 40 µg/mL (Blastomyces dermatitidis [15]): 26 mm
- zone of inhibition at 20 µg/mL (Blastomyces dermatitidis [16]): 26 mm
- zone of inhibition at 100 µg/mL (Blastomyces dermatitidis [17]): 33 mm
- zone of inhibition at 60 µg/mL (Blastomyces dermatitidis [18]): 32 mm
- zone of inhibition at 40 µg/mL (Blastomyces dermatitidis [19]): 34 mm
- zone of inhibition at 20 µg/mL (Blastomyces dermatitidis [20]): 35 mm
- zone of inhibition at 60 µg/mL (Blastomyces dermatitidis [21]): 20 mm
- zone of inhibition at 10 µg/mL (Blastomyces dermatitidis [22]): 20 mm
- zone of inhibition at 80 µg/mL (Blastomyces dermatitidis [23]): 29 mm
- zone of inhibition at 40 µg/mL (Blastomyces dermatitidis [24]): 33 mm
- zone of inhibition at 20 µg/mL (Blastomyces dermatitidis [25]): 34 mm
- zone of inhibition at 100 µg/mL (Histoplasma capsulatum [26]): 8 mm
- zone of inhibition at 60 µg/mL (Histoplasma capsulatum [27]): 9 mm
- zone of inhibition at 100 µg/mL (Histoplasma capsulatum [28]): 15 mm
- zone of inhibition at 40 µg/mL (Histoplasma capsulatum [29]): 19 mm
- zone of inhibition at 100 µg/mL (Histoplasma capsulatum [30]): 30 mm
- zone of inhibition at 80 µg/mL (Histoplasma capsulatum [31]): 30 mm
- zone of inhibition at 40 µg/mL (Histoplasma capsulatum [32]): 30 mm
- zone of inhibition at 20 µg/mL (Histoplasma capsulatum [33]): 31 mm
